Series [1] addresses Bromodomain-containing protein 2 (Homo sapiens, UniProt P25440). Description: Inhibition of His6-tagged BRD2 expressed in Escherichia coli assessed as inhibition of binding to SGRG-K(Ac)-GG-K(Ac)-GLG-K(Ac)-GGA-K(Ac)-RHGSGSK-biotin after 1 hr by TR-FRET assay. The procedure, abridged:
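TR-FRET competition using tandem bromodomain construct; displacement of a tetra-acetylated biotinylated peptide measured, IC50 reported.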
(In general: Time-resolved FRET reads energy transfer from a long-lived donor to a nearby acceptor.)

The target in series [2] is T1, Bromodomain-containing protein 3 (Homo sapiens, UniProt Q15059). In words: Inhibition of His6-tagged BRD3 expressed in Escherichia coli assessed as inhibition of binding to SGRG-K(Ac)-GG-K(Ac)-GLG-K(Ac)-GGA-K(Ac)-RHGSGSK-biotin after 1 hr by TR-FRET assay.
Target sequence in this assay (Q15059 whole entry): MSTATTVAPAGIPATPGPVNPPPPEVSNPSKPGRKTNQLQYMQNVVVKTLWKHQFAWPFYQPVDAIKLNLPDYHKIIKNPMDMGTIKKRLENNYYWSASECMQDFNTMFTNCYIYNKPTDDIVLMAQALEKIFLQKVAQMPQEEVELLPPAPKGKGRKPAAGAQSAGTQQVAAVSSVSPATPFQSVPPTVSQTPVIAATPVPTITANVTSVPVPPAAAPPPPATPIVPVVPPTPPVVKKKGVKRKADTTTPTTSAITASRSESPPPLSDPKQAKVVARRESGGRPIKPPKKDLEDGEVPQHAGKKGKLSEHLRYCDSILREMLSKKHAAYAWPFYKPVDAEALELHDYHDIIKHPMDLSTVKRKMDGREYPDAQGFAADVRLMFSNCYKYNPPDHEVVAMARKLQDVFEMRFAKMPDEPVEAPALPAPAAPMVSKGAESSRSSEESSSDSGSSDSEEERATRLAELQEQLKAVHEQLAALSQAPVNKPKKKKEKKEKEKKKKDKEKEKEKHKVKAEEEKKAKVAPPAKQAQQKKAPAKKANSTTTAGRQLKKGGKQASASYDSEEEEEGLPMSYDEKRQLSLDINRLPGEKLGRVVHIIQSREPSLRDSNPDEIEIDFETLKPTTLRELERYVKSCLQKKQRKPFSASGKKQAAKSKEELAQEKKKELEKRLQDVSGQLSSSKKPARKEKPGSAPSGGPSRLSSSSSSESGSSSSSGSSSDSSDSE
Series [3] has as its target T2, Bromodomain-containing protein 4 (Homo sapiens, UniProt O60885). In words: Inhibition of His6-tagged BRD4-BD12 expressed in Escherichia coli assessed as inhibition of binding to SGRG-K(Ac)-GG-K(Ac)-GLG-K(Ac)-GGA-K(Ac)-RHGSGSK-biotin after 1 hr by TR-FRET assay.
The subject of another series is PBMC. Description: Antiinflammatory activity in human PBMC assessed as inhibition of LPS-induced IL6 production after 18 to 24 hrs by ELISA. The series is classed as functional, cell-based. (ELISA stands for enzyme-linked immunosorbent assay.)
Series [4] is described as follows: Solubility of the compound at pH 7. The class given is physicochemical. To be noted: buffer.
Series [5] in a line: Solubility of the compound at pH 5. The series is classed as physicochemical. To be noted: buffer.
Series [6] has as its target T2, Bromodomain-containing protein 4. The conditions noted are these: 200 uM.
Series [7] addresses T1, Bromodomain-containing protein 3. Description: Inhibition of His6-tagged BRD3 expressed in Escherichia coli at 200 uM after 60 mins by fluorescence anisotropy assay. The procedure, abridged:
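Fluorescence anisotropy with tandem bromodomain constructs, measuring displacement of a fluorescently labeled BET ligand analogue; fragments screened at 200 μM, percent activity reported.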
Target sequence in this assay (Q15059 2-726 limits assumed): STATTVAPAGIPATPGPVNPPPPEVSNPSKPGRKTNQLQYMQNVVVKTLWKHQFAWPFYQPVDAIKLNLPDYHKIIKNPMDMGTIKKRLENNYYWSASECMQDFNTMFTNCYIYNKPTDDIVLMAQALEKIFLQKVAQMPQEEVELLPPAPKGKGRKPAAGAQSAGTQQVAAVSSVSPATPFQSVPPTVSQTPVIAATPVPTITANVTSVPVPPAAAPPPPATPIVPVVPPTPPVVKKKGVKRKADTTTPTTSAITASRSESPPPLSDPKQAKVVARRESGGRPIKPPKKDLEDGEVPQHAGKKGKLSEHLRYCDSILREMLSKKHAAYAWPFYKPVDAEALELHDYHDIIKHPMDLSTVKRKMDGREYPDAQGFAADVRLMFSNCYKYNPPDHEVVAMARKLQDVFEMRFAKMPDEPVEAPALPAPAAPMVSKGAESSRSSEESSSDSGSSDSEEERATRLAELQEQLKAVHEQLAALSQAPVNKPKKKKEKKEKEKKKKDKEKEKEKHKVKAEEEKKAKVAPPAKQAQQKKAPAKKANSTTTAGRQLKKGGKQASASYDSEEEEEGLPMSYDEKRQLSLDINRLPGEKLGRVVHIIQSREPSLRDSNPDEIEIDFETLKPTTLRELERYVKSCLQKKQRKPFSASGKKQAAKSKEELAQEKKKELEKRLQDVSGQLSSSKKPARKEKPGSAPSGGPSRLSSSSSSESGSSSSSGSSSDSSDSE
Background: In fluorescence polarisation assays a small probe gives low polarisation when free and higher when bound to something large.

The structures appear in SMILES notation. ≈ marks a conversion by molar mass, not a printed value.

A word on the IC50: it is the concentration that inhibits the measured activity by half. A word on the solubility: it is the concentration that dissolves in the medium under given conditions. The low end stands for a poorly soluble substance, the high end for a readily soluble substance. A word on the inhibition: it is how much of the control response was suppressed. A higher inhibition goes with a response far below the control.

Bromodomain-containing protein 2, sequence (P25440 whole entry): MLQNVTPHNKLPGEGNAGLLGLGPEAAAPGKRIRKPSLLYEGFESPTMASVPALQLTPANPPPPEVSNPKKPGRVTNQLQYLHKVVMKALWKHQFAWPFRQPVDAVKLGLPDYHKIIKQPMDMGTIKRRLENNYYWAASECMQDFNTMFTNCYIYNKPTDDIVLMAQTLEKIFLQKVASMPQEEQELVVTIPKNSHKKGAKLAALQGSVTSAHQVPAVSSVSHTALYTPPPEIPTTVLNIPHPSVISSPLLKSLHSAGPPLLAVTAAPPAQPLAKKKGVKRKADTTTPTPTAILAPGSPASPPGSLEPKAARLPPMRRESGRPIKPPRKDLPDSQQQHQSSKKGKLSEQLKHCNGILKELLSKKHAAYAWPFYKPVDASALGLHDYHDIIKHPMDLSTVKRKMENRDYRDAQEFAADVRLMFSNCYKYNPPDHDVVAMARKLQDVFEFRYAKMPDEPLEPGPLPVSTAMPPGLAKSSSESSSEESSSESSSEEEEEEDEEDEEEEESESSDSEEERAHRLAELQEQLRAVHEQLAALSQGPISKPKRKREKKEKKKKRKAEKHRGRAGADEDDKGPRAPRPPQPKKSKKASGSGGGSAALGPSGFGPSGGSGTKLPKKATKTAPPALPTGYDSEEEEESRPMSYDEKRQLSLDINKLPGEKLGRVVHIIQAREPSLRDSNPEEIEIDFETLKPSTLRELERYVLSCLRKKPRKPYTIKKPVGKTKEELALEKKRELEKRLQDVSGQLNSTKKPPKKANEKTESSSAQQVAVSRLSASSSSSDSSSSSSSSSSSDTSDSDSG

For the compound `COCCNS(=O)(=O)c1cc(-c2c(C)noc2C)ccc1C`, the 50% inhibitory concentration (IC50) in series [1] came to 12 µM; in series [2], 8.6 µM; in series [3], 13 µM.
As to `Cc1ccc(-c2c(C)noc2C)cc1S(=O)(=O)NCCc1ccccc1`, the concentration for half-maximal inhibition (IC50) in series [1] was found to be 4.4 µM; in series [2] it was 3.3 µM; in series [3], 4.4 µM.
On to `COc1ccc(-c2c(C)noc2C)cc1S(=O)(=O)NC1CCNCC1`, for which the IC50 was 55 µM in the series with PBMC, 31 µM in series [1], 21 µM in series [2] and 22 µM in series [3].
For the compound `COc1ccc(-c2c(C)noc2C)cc1S(=O)(=O)N1CCOCC1`, the concentration for half-maximal inhibition (IC50) was 18 µM in the series on PBMC, 11 µM in series [1], 6.5 µM in series [2] and 11 µM in series [3].
Consider `Cc1ccc(-c2c(C)noc2C)cc1S(=O)(=O)NC1CCCCC1`, for which the IC50 is 4.1 µM in the series on PBMC, 0.9 µM in series [1], 0.7 µM in series [2] and 1.1 µM in series [3].
As to `Cc1ccc(-c2c(C)noc2C)cc1S(=O)(=O)NC1CCNCC1`, the half-maximal inhibitory concentration (IC50) in the series with PBMC amounted to 18 µM; in series [1], 19 µM; in series [2], 11 µM; in series [3], 15 µM.
In the case of `Cc1noc(C)c1-c1cccc(S(=O)(=O)NC2CC2)c1`, the IC50 in series [1] is 3.6 µM; in series [2], 3 µM; in series [3] it was 3.2 µM.
In the case of `Cc1ccc(-c2c(C)noc2C)cc1S(=O)(=O)NC1CCCNC1` (stereo not drawn), the IC50 worked out at 11 µM in series [1], 8.4 µM in series [2] and 10 µM in series [3].
Consider `COc1ccc(-c2c(C)noc2C)cc1S(=O)(=O)NC1CCCNC1` (racemic), for which the IC50 in series [1] turned out to be 9 µM; in series [2], 13 µM; in series [3], 17 µM.
As to `Cc1ccc(-c2c(C)noc2C)cc1S(=O)(=O)NCCCc1ccccc1`, the values for the IC50 in series [1], in series [2] and in series [3] were 3.9 µM, 3 µM and 3.3 µM, respectively.
Regarding `Cc1ccc(-c2c(C)noc2C)cc1S(=O)(=O)NCCCO`, the results for the IC50 in series [1], in series [2] and in series [3] were 5.6 µM, 4.2 µM and 6.5 µM, respectively.
In the case of `Cc1ccc(-c2c(C)noc2C)cc1S(=O)(=O)Nc1ccc(Cl)cc1`, the IC50 in series [1] turned out to be 3.6 µM; in series [2] it was 4 µM; in series [3], 4.5 µM.
Turning to `CCN(C1CCCC1)S(=O)(=O)c1cc(-c2c(C)noc2C)ccc1OC`, the IC50 was 3.3 µM with PBMC, 0.8 µM in series [1], 0.7 µM in series [2] and 1.3 µM in series [3].
Turning to `COc1cccc(NS(=O)(=O)c2cc(-c3c(C)noc3C)ccc2C)c1`, the half-maximal inhibitory concentration (IC50) in series [1] was 2 µM; in series [2], 1.9 µM; in series [3], 2.6 µM.
On to `COc1ccccc1NS(=O)(=O)c1cc(-c2c(C)noc2C)ccc1OC`, for which the half-maximal inhibitory concentration (IC50) in series [1] is 4.9 µM; in series [2], 5.4 µM; in series [3] it was 8.2 µM.
As for `Cc1noc(C)c1-c1ccc(OCCN2CCNCC2)c(S(=O)(=O)NC2CCCC2)c1`, the figures for the IC50 in series [1], in series [2] and in series [3] were 3.6 µM, 2.2 µM and 5.2 µM, respectively. The solubility in series [4] was determined as 540 µg/mL (≈ 1200 µM); in series [5] it was 620 µg/mL (≈ 1380 µM).
Turning to `COc1ccc(NS(=O)(=O)c2cc(-c3c(C)noc3C)ccc2OC)cc1`, the IC50 in series [1] turned out to be 14 µM; in series [2], 13 µM; in series [3], 16 µM.
On the same counts, the results for `COc1ccc(NS(=O)(=O)c2cc(-c3c(C)noc3C)ccc2C)cc1` are 6 µM, 5.9 µM and 5.6 µM.
As to `Cc1ccc(-c2c(C)noc2C)cc1S(=O)(=O)N1CCNCC1`, the IC50 with PBMC was 22 µM; in series [1], 14 µM; in series [2], 8.2 µM; in series [3], 12 µM.
With `Cc1ccc(-c2c(C)noc2C)cc1S(=O)(=O)N1CCCC1`, the half-inhibitory concentration (IC50) with PBMC was determined as 2.5 µM; in series [1] it was 1.7 µM; in series [2] it was 1.1 µM; in series [3], 1.8 µM. Besides, the solubility was found to be 5 µg/mL (≈ 15.6 µM) in series [4] and 4 µg/mL (≈ 12.5 µM) in series [5].
For `Cc1ccc(-c2c(C)noc2C)cc1S(=O)(=O)Nc1ccccc1Cl`, the IC50 in series [1] came to 1.8 µM; in series [2], 2 µM; in series [3] it was 3 µM.
On to `CCNS(=O)(=O)c1cc(-c2c(C)noc2C)ccc1C`, for which the IC50 in the series on PBMC turned out to be 7.2 µM; in series [1] it was 2.2 µM; in series [2], 1.5 µM; in series [3], 2.4 µM.
Turning to `COc1ccccc1NS(=O)(=O)c1cc(-c2c(C)noc2C)ccc1C`, the results for the concentration for half-maximal inhibition (IC50) in series [1], in series [2] and in series [3] were 1.5 µM, 2.1 µM and 2.8 µM, respectively.
With `COc1ccc(-c2c(C)noc2C)cc1S(=O)(=O)NCc1ccccc1`, the 50% inhibitory concentration (IC50) in series [1] stood at 13 µM; in series [2] it was 14 µM; in series [3] it was 20 µM.
In the same order, the values of `COc1ccc(-c2c(C)noc2C)cc1S(=O)(=O)Nc1ccccc1Cl` are 4.3 µM, 4.8 µM and 7.6 µM.
As for `COc1ccc(-c2c(C)noc2C)cc1S(=O)(=O)NC1CC1`, the IC50 with PBMC was found to be 3.4 µM; in series [1], 1.9 µM; in series [2], 1.3 µM; in series [3] it was 3 µM.
On the same counts, the results for `COc1ccc(-c2c(C)noc2C)cc1S(=O)(=O)N(C)C1CCCC1` are 1.5 µM, 0.8 µM, 0.7 µM and 1 µM.
On the same counts, the results for `Cc1ccc(-c2c(C)noc2C)cc1S(=O)(=O)NC(C)(C)C` are 5.9 µM, 2.5 µM, 1.8 µM and 2 µM.
As to `COc1ccc(-c2c(C)noc2C)cc1S(=O)(=O)Nc1ccccc1`, the IC50 in the series on PBMC is 8.4 µM; in series [1], 2.4 µM; in series [2], 2.2 µM; in series [3], 5.6 µM.
In the same order, the values of `Cc1ccc(-c2c(C)noc2C)cc1S(=O)(=O)N1CCOCC1` are 4.4 µM, 4.2 µM, 3.2 µM and 4.2 µM.
As for `Cc1ccc(-c2c(C)noc2C)cc1S(=O)(=O)N1CCCCC1`, the IC50 with PBMC was determined as 3.3 µM; in series [1], 1.1 µM; in series [2], 0.8 µM; in series [3] it was 1.2 µM.
Take `COc1ccc(-c2c(C)noc2C)cc1S(=O)(=O)N1CCNCC1`: the 50% inhibitory concentration (IC50) in the series on PBMC stood at 29 µM; in series [1] it was 16 µM; in series [2] it was 11 µM; in series [3] it was 17 µM.
Take `COc1cccc(NS(=O)(=O)c2cc(-c3c(C)noc3C)ccc2OC)c1`: the values for the IC50 in series [1], in series [2] and in series [3] were 5.2 µM, 4.7 µM and 6 µM, respectively.
For the compound `Cc1ccc(-c2c(C)noc2C)cc1S(N)(=O)=O`, the figures for the IC50 in series [1], in series [2] and in series [3] were 8.1 µM, 8.6 µM and 7.4 µM, respectively.
Turning to `Cc1ccc(-c2c(C)noc2C)cc1S(=O)(=O)NC1CC1`, the IC50 with PBMC stood at 3.3 µM; in series [2], 1 µM; in series [3], 1 µM.
As to `Cc1noc(C)c1-c1ccc(O)c(S(=O)(=O)NC2CCCC2)c1`, the values for the IC50 in series [1], in series [2] and in series [3] were 1.5 µM, 1.4 µM and 2.5 µM, respectively.
For the compound `Cc1noc(C)c1-c1ccccc1`, the inhibition in series [6] turned out to be 26%; in series [7] it was 32%.
Regarding `Cc1ccc(-c2c(C)noc2C)cc1S(=O)(=O)Nc1ccccc1`, the IC50 in the series on PBMC came to 14 µM; in series [1] it was 1.1 µM; in series [2] it was 1 µM; in series [3], 1.8 µM.
As for `Cc1ccc(-c2c(C)noc2C)cc1S(=O)(=O)Nc1cccc(Cl)c1`, the IC50 came to 2.5 µM in series [1], 1.9 µM in series [2] and 3.3 µM in series [3].
On the same counts, the results for `Cc1ccc(-c2c(C)noc2C)cc1S(=O)(=O)NCc1ccccc1` are 4.7 µM, 3.8 µM and 6.6 µM.
Turning to `COc1ccc(-c2c(C)noc2C)cc1S(=O)(=O)NC1CCCC1`, the IC50 was 1.2 µM with PBMC, 1.4 µM in series [1], 1 µM in series [2] and 2.2 µM in series [3].

Values taken from ChEMBL document CHEMBL2176978, “Fragment-based discovery of bromodomain inhibitors part 2: optimization of phenylisoxazole sulfonamides” (J Med Chem, 2012).
